# Experimental data from ChEMBL document CHEMBL3745688, “Discovery of novel hybrids of diaryl-1,2,4-triazoles and caffeic acid as dual inhibitors of cyclooxygenase-2 and 5-lipoxygenase for cancer therapy” (Eur J Med Chem, 2016).
# Tests used:
# [1] = Antiproliferative activity against human Caco2 cells after 72 hrs by MTT assay; format: functional, cell-based; conditions: Caco-2, 72 h
# How it was run: (§1)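 Cells seeded at 5×10^4/well, grown 24 h at 37 °C in 5% CO₂, then exposed to compounds dissolved in DMSO at a range of concentrations for 72 h. MTT (5 mg/mL in PBS) added for 4 h, then OD read at 570 nm. IC50 taken from dose-response curves, mean ± S.D. of three independent experiments.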
# [2] = biological target: T1, Polyunsaturated fatty acid 5-lipoxygenase (Rattus norvegicus, UniProt P12527); experiment: Inhibition of 5-LOX in Sprague-Dawley rat leukocytes assessed as A23187 stimulated LTB4 production pretreated for 30 mins followed by addition of A23187 for 30 mins by EIA; format: cell-based
# T1 sequence (P12527 whole entry): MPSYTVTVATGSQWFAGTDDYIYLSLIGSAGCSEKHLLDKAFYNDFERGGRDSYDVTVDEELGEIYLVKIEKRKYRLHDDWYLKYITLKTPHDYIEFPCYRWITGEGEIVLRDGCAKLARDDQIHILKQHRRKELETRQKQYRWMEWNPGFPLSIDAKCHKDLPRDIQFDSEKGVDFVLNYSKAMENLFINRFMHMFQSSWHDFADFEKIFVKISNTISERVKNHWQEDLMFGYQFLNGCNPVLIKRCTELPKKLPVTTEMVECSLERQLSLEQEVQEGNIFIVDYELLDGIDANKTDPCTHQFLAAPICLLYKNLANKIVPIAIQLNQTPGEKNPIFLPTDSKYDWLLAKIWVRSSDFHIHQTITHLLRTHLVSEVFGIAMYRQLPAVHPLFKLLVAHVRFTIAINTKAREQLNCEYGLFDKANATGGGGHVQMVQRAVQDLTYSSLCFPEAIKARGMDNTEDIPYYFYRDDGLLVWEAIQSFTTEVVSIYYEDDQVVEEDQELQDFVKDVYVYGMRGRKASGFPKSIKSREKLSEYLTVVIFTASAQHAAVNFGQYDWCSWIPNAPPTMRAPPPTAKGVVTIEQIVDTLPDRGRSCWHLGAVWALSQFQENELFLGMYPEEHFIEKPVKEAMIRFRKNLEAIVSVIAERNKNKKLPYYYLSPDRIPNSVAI
# How it was run: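 Rat peritoneal leukocytes collected from Sprague-Dawley rats primed i.p. with 0.2% glycogen (20 mL/kg). Cells in Hanks solution plated at 1.0×10^6/well and held 10 min at 37 °C. Pretreated 30 min with L-cysteine (10 mM), indomethacin (1 mg/L) and compound or DMSO. A23187 added for 30 min. LTB4 in the clarified supernatant measured by EIA; % inhibition from OD; IC50 by Bliss method.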
# [3] = Antiproliferative activity against human PC3 cells after 72 hrs by MTT assay; format: functional, cell-based; conditions: PC-3, 72 h; how it was run: as §1
# [4] = biological target: T2, Prostaglandin G/H synthase 2 (Rattus norvegicus, UniProt P35355); experiment: Inhibition of COX2 in rat abdominal macrophages assessed as PGE2 production pretreated for 30 mins followed by addition of 10 uM arachidonic acid as substrate for 20 mins by EIA
# T2 sequence (P35355 whole entry): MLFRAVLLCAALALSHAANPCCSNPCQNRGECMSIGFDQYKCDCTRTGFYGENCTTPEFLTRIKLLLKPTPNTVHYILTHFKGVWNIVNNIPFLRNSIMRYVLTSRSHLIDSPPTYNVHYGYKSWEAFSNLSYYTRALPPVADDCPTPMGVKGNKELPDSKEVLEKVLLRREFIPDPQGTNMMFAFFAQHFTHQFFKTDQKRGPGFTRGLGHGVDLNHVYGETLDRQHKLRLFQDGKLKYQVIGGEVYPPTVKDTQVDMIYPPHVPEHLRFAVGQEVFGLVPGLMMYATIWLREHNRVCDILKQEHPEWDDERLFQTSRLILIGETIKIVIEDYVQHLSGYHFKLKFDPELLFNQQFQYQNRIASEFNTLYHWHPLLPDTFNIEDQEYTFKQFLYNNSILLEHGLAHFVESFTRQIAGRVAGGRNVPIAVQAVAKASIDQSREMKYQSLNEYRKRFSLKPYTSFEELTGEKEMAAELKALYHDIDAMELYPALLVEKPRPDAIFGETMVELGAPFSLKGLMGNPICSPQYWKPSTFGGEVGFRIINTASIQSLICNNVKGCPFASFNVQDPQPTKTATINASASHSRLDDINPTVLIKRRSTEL
# A549 = experiment: Antiproliferative activity against human A549 cells after 72 hrs by MTT assay; format: functional, cell-based; conditions: A549, 72 h; how it was run: as §1
# [5] = Antiproliferative activity against mouse B16F10 cells after 72 hrs by MTT assay; format: functional, cell-based; conditions: B16-F10, 72 h; how it was run: as §1
# [6] = biological target: T3, Prostaglandin G/H synthase 1 (Bos taurus, UniProt O62664); experiment: Inhibition of COX1 in calf endotheliocyte assessed as 6keto-PGF1alpha production pretreated for 20 mins followed by addition of 10 uM arachidonic acid as substrate for 20 mins by radioimmuno assay
# T3 sequence (O62664 whole entry): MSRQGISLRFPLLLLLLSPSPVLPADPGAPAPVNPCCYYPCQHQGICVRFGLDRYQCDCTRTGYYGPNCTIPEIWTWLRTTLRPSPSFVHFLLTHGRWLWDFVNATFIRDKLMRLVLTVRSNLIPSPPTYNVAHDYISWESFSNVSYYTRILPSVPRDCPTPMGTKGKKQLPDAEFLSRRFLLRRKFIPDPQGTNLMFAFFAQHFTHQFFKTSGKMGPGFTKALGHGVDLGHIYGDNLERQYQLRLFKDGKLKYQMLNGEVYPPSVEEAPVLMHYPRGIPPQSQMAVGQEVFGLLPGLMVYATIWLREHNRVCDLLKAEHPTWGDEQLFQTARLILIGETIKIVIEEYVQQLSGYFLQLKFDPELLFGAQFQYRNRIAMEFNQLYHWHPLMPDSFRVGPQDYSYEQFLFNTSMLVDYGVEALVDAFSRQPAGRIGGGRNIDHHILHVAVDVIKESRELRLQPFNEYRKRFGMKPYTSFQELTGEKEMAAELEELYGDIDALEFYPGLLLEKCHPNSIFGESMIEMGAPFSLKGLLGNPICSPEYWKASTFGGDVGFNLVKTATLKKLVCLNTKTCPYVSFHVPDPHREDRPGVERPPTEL
# How it was run: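 Endothelial cells from neonatal calf thoracic aorta plated at 1.0×10^6 in DMEM with 10% FBS and grown 24 h at 37 °C in 5% CO₂. Compound or DMSO added for 20 min, then arachidonic acid (10 μM) for another 20 min. 6-keto-PGF1α in the medium quantified by radioimmunoassay. IC50 is the mean of four determinations.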
# [7] = Selectivity index, ratio of IC50 for rat COX2 to IC50 for calf COX1
# How it was run: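 Ratio of COX-2 IC50 to COX-1 IC50. COX-2 was measured in rat peritoneal macrophages: 1.0×10^6/well in RPMI 1640 with 5% FCS, grown 24 h, COX-1 inactivated with 1 mM aspirin, COX-2 induced with LPS 1 µg/mL for 6 h, compound added for 30 min, then arachidonic acid 10 µM for 20 min, PGE2 read by EIA. COX-1 was measured in calf aortic endothelial cells by 6-keto-PGF1α radioimmunoassay.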
# Mus musculus [8] = experiment: Toxicity in mouse xenografted with B16F10 cells assessed as body weight at 40 mg/kg, iv measured after 25 days (reference value: 28.1 +/- 1.7 g); format: organism-based, B16-F10; conditions: in vivo, 600 h
# How it was run: (§2)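 B16-F10 cells implanted subcutaneously in the right oxter of ICR mice weighing 18-22 g. After 7 days, animals weighed and randomized into groups of 10. Dosed intravenously with vehicle (saline with 1% DMSO/2% poloxamer, 0.4 ml/mouse), 40 mg/kg test agent, or 5-FU 20 mg/kg. Killed on day 25 after implantation. Tumors excised and weighed; inhibition = (1 − treated/vehicle mean tumor weight)×100; body weights recorded at start and end.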
# [9] = Antitumor activity against mouse B16F10 cells xenografted in mouse assessed as inhibition of tumor growth at 40 mg/kg, iv after 25 days; format: functional; conditions: B16-F10, iv, 600 h; how it was run: as §2
# [10] = biological target: T4, Prostaglandin G/H synthase 2 (Homo sapiens, UniProt P35354); experiment: Inhibition of COX-2 (unknown origin)
# T4 sequence (P35354 whole entry): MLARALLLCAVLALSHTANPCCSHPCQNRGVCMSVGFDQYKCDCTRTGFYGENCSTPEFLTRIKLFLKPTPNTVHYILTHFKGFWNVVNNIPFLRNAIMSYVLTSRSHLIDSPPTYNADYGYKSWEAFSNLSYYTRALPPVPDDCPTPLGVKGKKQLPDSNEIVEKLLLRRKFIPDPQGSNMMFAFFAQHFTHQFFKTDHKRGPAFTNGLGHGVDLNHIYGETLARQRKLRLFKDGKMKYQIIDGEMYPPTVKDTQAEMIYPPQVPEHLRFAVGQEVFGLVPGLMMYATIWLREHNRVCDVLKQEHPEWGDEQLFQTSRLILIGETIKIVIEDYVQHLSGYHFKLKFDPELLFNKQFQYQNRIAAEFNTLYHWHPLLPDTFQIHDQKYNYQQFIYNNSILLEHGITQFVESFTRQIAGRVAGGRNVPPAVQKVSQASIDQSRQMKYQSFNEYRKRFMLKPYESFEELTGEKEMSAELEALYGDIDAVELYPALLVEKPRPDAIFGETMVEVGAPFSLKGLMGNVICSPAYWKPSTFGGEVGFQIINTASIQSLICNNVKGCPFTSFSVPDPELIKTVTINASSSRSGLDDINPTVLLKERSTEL
# [11] = Antitumor activity against mouse B16F10 cells xenografted in mouse assessed as inhibition of tumor growth at 20 mg/kg, iv after 25 days; format: functional; conditions: B16-F10, iv, 600 h
# Mus musculus [12] = experiment: Toxicity in mouse xenografted with B16F10 cells assessed as body weight at 20 mg/kg, iv measured after 25 days (reference value: 28.1 +/- 1.7 g); format: organism-based, B16-F10; conditions: in vivo, 600 h
smiles,measurement,setting,value
CS(=O)(=O)c1ccc(-c2nc(SCCCNC(=O)/C=C/c3ccc(O)c(O)c3)nn2-c2ccc(F)cc2)cc1,IC50,[1],20.9 µM
same,IC50,[2],0.71 µM
same,IC50,[3],23.1 µM
same,IC50,[4],0.12 µM
same,IC50,A549,22.1 µM
same,IC50,[5],18.7 µM
same,IC50,[6],13.2 µM
same,Ratio IC50,[7],0.009
COc1cc(/C=C/C(=O)OCCSc2nc(-c3ccc(S(C)(=O)=O)cc3)n(-c3ccc(C(F)(F)F)cc3)n2)ccc1O,IC50,[1],9.05 µM
same,IC50,[2],0.81 µM
same,Activity,Mus musculus [8],26.3 g
same,IC50,[3],7.46 µM
same,inhibition in vivo at 40 mg/kg,[9],58.9%
same,IC50,[4],0.21 µM
same,IC50,A549,6.78 µM
same,IC50,[5],8.65 µM
same,IC50,[6],20.5 µM
same,Ratio IC50,[7],0.01
CSc1nc(-c2ccc(S(N)(=O)=O)cc2)n(-c2ccc(Cl)cc2)n1,IC50,[1],41.2 µM
same,IC50,[3],37.5 µM
same,IC50,[10],0.37 µM
same,IC50,A549,29.5 µM
same,IC50,[5],32.3 µM
CS(=O)(=O)c1ccc(-c2nc(SCCCOC(=O)/C=C/c3ccccc3)nn2-c2ccc(Br)cc2)cc1,IC50,[1],24.6 µM
same,IC50,[2],1.3 µM
same,IC50,[3],21.9 µM
same,IC50,[4],0.42 µM
same,IC50,A549,22.3 µM
same,IC50,[5],19.4 µM
same,IC50,[6],45.7 µM
same,Ratio IC50,[7],0.009
O=c1[nH]cc(F)c(=O)[nH]1 [FLUOROURACIL],inhibition in vivo at 20 mg/kg,[11],68.2%
same,Activity,Mus musculus [12],26 g
